Data as given in ChEMBL document CHEMBL2062383, “Synthesis and antibacterial activity of 6-O-(heteroaryl-isoxazolyl)propynyl 2-fluoro ketolides” (2012).
Values after ≈ are worked out from the molar mass of the structure shown. Active and inactive are the calls of the source. The calls are words filed in the database; no cut-off is given here.

How the values were obtained:
Streptococcus pneumoniae [1] = test: Antibacterial activity against eryhtromycin-susceptible Streptococcus pneumoniae ATCC 49619 by broth microdilution method; format: functional
Procedure, shortened: (§1)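 MIC by broth microdilution, following Clinical and Laboratory Standards Institute guidelines for S. pneumoniae and S. pyogenes.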

Streptococcus pneumoniae [2] = test: Antibacterial activity against Streptococcus pneumoniae 210 expressing mefA efflux pump by broth microdilution method; format: functional
Procedure, shortened: (§2)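 MIC by broth microdilution following CLSI guidelines for S. pneumoniae and H. influenzae.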

Streptococcus pneumoniae [3] = test: Antibacterial activity against erythromycin-resistant Streptococcus pneumoniae 205 expressing ermB ribosomal methylase by broth microdilution method; format: functional; procedure, shortened: as §1
Streptococcus pyogenes = test: Antibacterial activity against erythromycin-resistant Streptococcus pyogenes 1104 expressing ermB ribosomal methylase by broth microdilution method; format: functional; procedure, shortened: as §1
Haemophilus influenzae [4] = test: Antibacterial activity against Haemophilus influenzae ATCC 43095 by broth microdilution method; format: functional; procedure, shortened: as §2
Streptococcus pneumoniae [5] = test: Ratio of clarithromycin MIC to compound MIC for eryhtromycin-susceptible Streptococcus pneumoniae ATCC 49619; format: functional
Haemophilus influenzae [6] = test: Ratio of clarithromycin MIC to compound MIC for Haemophilus influenzae ATCC 43095; format: functional
Streptococcus pneumoniae [7] = test: Antibacterial activity against erythromycin-resistant Streptococcus pneumoniae 1101 expressing ermB ribosomal methylase infected in po dosed CBA/JN mouse assessed as decrease in bacterial count in lungs administered QD 1 day post-inoculation for 2 days measured after 1 day; format: functional, organism-based
Procedure, shortened: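 Five-week-old male CBA/JN mice were inoculated intranasally with erm(B) S. pneumoniae 1101 at 5.5×10^4 CFU/mouse. Oral dosing once daily started the day after inoculation and continued for 2 days. Lung bacterial counts were taken the day after the last dose. Data are given as mean ± S.E., with Steel's test versus untreated control.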

Haemophilus influenzae [8] = test: Antibacterial activity against Haemophilus influenzae ATCC 43095 infected in po dosed ICR mouse assessed as decrease in bacterial count in lungs administered QD 1 day post-inoculation for 2 days measured after 1 day; format: functional, organism-based
Procedure, shortened: (§3)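 Four-week-old male ICR mice were inoculated intratracheally with 5.2×10^6 CFU/mouse. Oral dosing began the day after inoculation, once daily for 2 days. Lung bacterial counts were taken the day after the last dose and are given as mean ± S.E. versus untreated control, with Steel's test.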

Haemophilus influenzae [9] = test: Antibacterial activity against Haemophilus influenzae ATCC 43095 infected in ICR mouse assessed as decrease in bacterial count in lungs at 50 mg/kg, po administered QD 1 day post-inoculation for 2 days measured after 1 day; format: functional, organism-based; parameters: dose 50 mg/kg; procedure, shortened: as §3
Streptococcus pneumoniae [10] = test: Antibacterial activity against erythromycin-resistant Streptococcus pneumoniae 1101 expressing ermB ribosomal methylase by broth microdilution method; format: functional; procedure, shortened: as §1

SMILES | MIC (Streptococcus pneumoniae [1]) [µg/mL] | MIC (Streptococcus pneumoniae [2]) [µg/mL] | MIC (Streptococcus pneumoniae [3]) [µg/mL] | MIC (Streptococcus pyogenes) [µg/mL] | MIC (Haemophilus influenzae [4]) [µg/mL] | Ratio (Streptococcus pneumoniae [5]) | Ratio (Haemophilus influenzae [6]) | Activity (Streptococcus pneumoniae [7]) | Activity (Haemophilus influenzae [8]) | Activity (Haemophilus influenzae [9]) | MIC (Streptococcus pneumoniae [10]) [µg/mL]
CC[C@H]1OC(=O)[C@H](C)[C@@H](O[C@H]2C[C@@](C)(OC)[C@@H](O)[C@H](C)O2)[C@H](C)[C@@H](O[C@@H]2O[C@H](C)C[C@H](N(C)C)[C@H]2O)[C@](C)(OC)C[C@@H](C)C(=O)[C@H](C)[C@@H](O)[C@]1(C)O [CLARITHROMYCIN] | 0.03 (≈ 0.0401 µM) | 2 (≈ 2.67 µM) | > 128 | > 128 | 4 (≈ 5.35 µM) |  |  |  |  |  | 
CC[C@H]1OC(=O)[C@@](C)(F)C(=O)[C@H](C)[C@@H](O[C@@H]2O[C@H](C)C[C@H](N(C)C)[C@H]2O)[C@](C)(OCC#Cc2cc(-c3cccnn3)no2)C[C@@H](C)C(=O)[C@H](C)[C@H]2NC(=O)O[C@@]21C | 0.008 (≈ 0.01 µM) | 0.03 (≈ 0.0375 µM) | 0.008 (≈ 0.01 µM) | 1 (≈ 1.25 µM) | 2 (≈ 2.5 µM) | 4 | 2 | Dose-dependent effect | Dose-dependent effect | Active | 0.016 (≈ 0.02 µM)
CC[C@H]1OC(=O)[C@H](C)[C@@H](O[C@H]2C[C@@](C)(OC)[C@@H](O)[C@H](C)O2)[C@H](C)[C@@H](O[C@@H]2O[C@H](C)C[C@H](N(C)C)[C@H]2O)[C@](C)(O)C[C@@H](C)CN(C)[C@H](C)[C@@H](O)[C@]1(C)O [AZITHROMYCIN] | 0.06 (≈ 0.0801 µM) | 2 (≈ 2.67 µM) | > 128 | > 128 | 0.5 (≈ 0.668 µM) |  |  |  |  |  | 
CC[C@H]1OC(=O)[C@@](C)(F)C(=O)[C@H](C)[C@@H](O[C@@H]2O[C@H](C)C[C@H](N(C)C)[C@H]2O)[C@](C)(OCC#Cc2cc(-c3cnc(N)nc3)no2)C[C@@H](C)C(=O)[C@H](C)[C@H]2NC(=O)O[C@@]21C | 0.008 (≈ 0.00982 µM) | 0.03 (≈ 0.0368 µM) | 0.008 (≈ 0.00982 µM) | 0.06 (≈ 0.0736 µM) | 2 (≈ 2.45 µM) | 4 | 2 | Dose-dependent effect | Dose-dependent effect |  | 0.008 (≈ 0.00982 µM)
CC[C@H]1OC(=O)[C@@](C)(F)C(=O)[C@H](C)[C@@H](O[C@@H]2O[C@H](C)C[C@H](N(C)C)[C@H]2O)[C@](C)(OCC#Cc2cc(-c3ncccn3)no2)C[C@@H](C)C(=O)[C@H](C)[C@H]2NC(=O)O[C@@]21C | 0.008 (≈ 0.01 µM) | 0.03 (≈ 0.0375 µM) | 0.008 (≈ 0.01 µM) | 2 (≈ 2.5 µM) | 2 (≈ 2.5 µM) | 4 | 2 | Dose-dependent effect | Dose-dependent effect |  | 0.016 (≈ 0.02 µM)
